Test results as given in ChEMBL document CHEMBL1126662, “Synthesis and use of the n-bromododecane-1,12-diols as conformational probes for general anesthetic target sites” (J Med Chem, 1993).
Values after ≈ are worked out from the molar mass of the structure shown.

Assays:
[1] = Aqueous solubility in 25 mM N-glycyl-glycine and 10 mM MgSO4 (pH 7.8); assay type: physicochemical; conditions: 25 mM N-glycyl-glycine and 10 mM MgSO4 buffer, read-out: S
Procedure, shortened: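 Diol solubility measured at 25 ± 1 °C in pH 7.8 buffer (25 mM N-glycylglycine, 10 mM MgSO4), a modified Curry method; dissolved diol quantified by inhibition of firefly luciferase. Values mean ± SE.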

[2] = Inhibition constant for firefly luciferase was evaluated; design: species or system Lampyridae
Procedure, shortened: (§1)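 Luciferase purified from Photinus pyralis lanterns by affinity chromatography; light-emission assay at 25 ± 1 °C with 2 mM ATP, competitive versus luciferin. Diols added in ethanol (final 23 mM, also in controls). Triplicate activities at ~5 diol levels each paired with control; Ki by weighted least squares from ~15 estimates; EC50 = 2Ki at luciferin Km.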

[3] = Headecane/water partition coefficient expressed as the equilibrium ratio of the molar concentration in n-hexadecane to that in the buffer; assay type: physicochemical
Procedure, shortened: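 Molar partition between n-hexadecane and pH 7.8 glycylglycine/MgSO4 buffer at 25 ± 1 °C; aqueous diol measured by luciferase method; at least five independent determinations per diol; mean ± SE.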

[4] = Concentration which anesthetizes 50% of a population of Rana temporaria tadpoles at 20 degrees Centigrade; assay type: functional, frog
Procedure, shortened: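 Rana temporaria tadpoles (20–25 mm) at 20 ± 1 °C, six per beaker in 7–10 beakers of tap water with graded diol. Endpoint: no reflex to gentle glass-rod tap on side or snout, tested every 15 min up to 2 h; Waud dose–response analysis. Convulsing tadpoles excluded.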

[5] = Concentration which inhibits luciferase activity by 50% when the luciferon concentration is at its Km; design: species or system Lampyridae; procedure, shortened: as §1

Row | solubility [1] | Ki [2] | Khd [3] | EC50 [4] | EC50 [5] | SMILES
1 | 800 µM (≈ 225 µg/mL) | 0.87 µM | 3.1 | 56 µM | 1.74 µM | OCCCCCCCCCC(Br)CCO (stereo not given)
2 | 725 µM (≈ 204 µg/mL) | 0.44 µM | 13 | 34 µM | 0.88 µM | OCCCCCCCCCCC(Br)CO (stereo not given)
3 | 2260 µM (≈ 636 µg/mL) | 14.6 µM | 0.32 | 97 µM | 29.2 µM | OCCCCCCC(Br)CCCCCO (stereo not given)
4 | 95 µM (≈ 19.2 µg/mL) | 0.77 µM | 4.7 | 39 µM | 1.54 µM | OCCCCCCCCCCCCO
5 | 2340 µM (≈ 658 µg/mL) | 3.69 µM | 0.9 | 29 µM | 7.38 µM | OCCCCCCCC(Br)CCCCO (stereo not given)
